Reference: ChEMBL document CHEMBL4715736, “Identification of anticancer agents based on the thieno[2,3-b]pyridine and 1H-pyrazole molecular scaffolds” (2016)

Key:
Type in all cases: functional
HCT-116 = experiment: Growth inhibition of human HCT-116 cells assessed as cell growth at 1 uM incubated for 48 hrs by sulforhodamine B assay relative to control; conditions: read-out: Activity
SK-OV-3 = experiment: Growth inhibition of human SK-OV-3 cells assessed as cell growth at 100 uM incubated for 48 hrs by sulforhodamine B assay relative to control; conditions: read-out: Activity
SK-MEL-28 [1] = experiment: Growth inhibition of human SK-MEL-28 cells incubated for 48 hrs by sulforhodamine B assay
How it was run: (§1)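 NCI DTP 60-line human tumour panel. Dose-response curves were run only for ligands active in the initial 10 µM screen. GI50 (concentration giving 50% of maximal inhibition of proliferation) and TGI (concentration giving total growth inhibition) were derived from these curves.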

SF-295 = experiment: Growth inhibition of human SF-295 cells assessed as cell growth at 0.01 uM incubated for 48 hrs by sulforhodamine B assay relative to control; conditions: read-out: Activity
HOP-62 = experiment: Growth inhibition of human HOP-62 cells assessed as cell growth at 0.01 uM incubated for 48 hrs by sulforhodamine B assay relative to control; conditions: read-out: Activity
PC-3 = experiment: Growth inhibition of human PC-3 cells assessed as cell growth at 0.1 uM incubated for 48 hrs by sulforhodamine B assay relative to control; conditions: read-out: Activity
Hs-578T = experiment: Growth inhibition of human Hs-578T cells incubated for 48 hrs by sulforhodamine B assay; conditions: for CC50: read-out: LC50 (the source's name)
How it was run: (§2)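 NCI60 panel at the NCI Developmental Therapeutics Program. Only compounds active in the 10 µM screen went to dose-response testing. GI50, the concentration giving 50% of maximal inhibition of proliferation, and TGI, the concentration giving total growth inhibition, were derived from the dose-response curves.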

SN12C = experiment: Growth inhibition of human SN12C cells incubated for 48 hrs by sulforhodamine B assay; conditions: for CC50: read-out: LC50 (the source's name); how it was run: as §1
OVCAR-3 = experiment: Growth inhibition of human OVCAR-3 cells assessed as cell growth at 1 uM incubated for 48 hrs by sulforhodamine B assay relative to control; conditions: read-out: Activity
UO-31 = experiment: Growth inhibition of human UO-31 cells assessed as cell growth at 0.01 uM incubated for 48 hrs by sulforhodamine B assay relative to control; conditions: read-out: Activity
OVCAR-4 [2] = experiment: Growth inhibition of human OVCAR-4 cells assessed as cell growth at 0.01 uM incubated for 48 hrs by sulforhodamine B assay relative to control; conditions: read-out: Activity
CAKI-1 = experiment: Growth inhibition of human CAKI-1 cells assessed as cell growth at 1 uM incubated for 48 hrs by sulforhodamine B assay relative to control; conditions: read-out: Activity
How it was run: (§3)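 NCI Developmental Therapeutics Program NCI60 panel. Compounds that were active in the 10 µM one-dose screen went on to dose–response testing. Growth at each concentration is expressed relative to untreated control (100%). GI50 (concentration giving 50% of maximal inhibition of proliferation) and TGI (concentration giving total growth inhibition) were derived from the curves.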

DU-145 [3] = experiment: Growth inhibition of human DU-145 cells assessed as cell growth at 0.1 uM incubated for 48 hrs by sulforhodamine B assay relative to control; conditions: read-out: Activity; how it was run: as §3
SK-MEL-28 [4] = experiment: Growth inhibition of human SK-MEL-28 cells assessed as cell growth at 0.1 uM incubated for 48 hrs by sulforhodamine B assay relative to control; conditions: read-out: Activity
SNB-19 = experiment: Growth inhibition of human SNB-19 cells incubated for 48 hrs by sulforhodamine B assay; how it was run: as §1
KM12 = experiment: Growth inhibition of human KM12 cells assessed as cell growth at 0.1 uM incubated for 48 hrs by sulforhodamine B assay relative to control; conditions: read-out: Activity
NCI-H23 = experiment: Growth inhibition of human NCI-H23 cells assessed as cell growth at 1 uM incubated for 48 hrs by sulforhodamine B assay relative to control; conditions: read-out: Activity
TK-10 = experiment: Growth inhibition of human TK-10 cells assessed as cell growth at 0.01 uM incubated for 48 hrs by sulforhodamine B assay relative to control; conditions: read-out: Activity
UACC-62 = experiment: Growth inhibition of human UACC-62 cells assessed as cell growth at 1 uM incubated for 48 hrs by sulforhodamine B assay relative to control; conditions: read-out: Activity
NCI/ADR-RES = experiment: Growth inhibition of human NCI/ADR-RES cells assessed as cell growth at 0.01 uM incubated for 48 hrs by sulforhodamine B assay relative to control; conditions: read-out: Activity
OVCAR-8 = experiment: Growth inhibition of human OVCAR-8 cells incubated for 48 hrs by sulforhodamine B assay; conditions: for CC50: read-out: LC50 (the source's name); how it was run: as §1
OVCAR-4 [5] = experiment: Growth inhibition of human OVCAR-4 cells incubated for 48 hrs by sulforhodamine B assay; conditions: for CC50: read-out: LC50 (the source's name); how it was run: as §1
U-251 [6] = experiment: Growth inhibition of human U-251 cells assessed as cell growth at 0.01 uM incubated for 48 hrs by sulforhodamine B assay relative to control; conditions: read-out: Activity
HT-29 [7] = experiment: Growth inhibition of human HT-29 cells assessed as cell growth at 100 uM incubated for 48 hrs by sulforhodamine B assay relative to control; conditions: read-out: Activity
NCI-H322M = experiment: Growth inhibition of human NCI-H322M cells assessed as cell growth at 0.1 uM incubated for 48 hrs by sulforhodamine B assay relative to control; conditions: read-out: Activity
LOX IMVI = experiment: Growth inhibition of human LOX IMVI cells assessed as cell growth at 0.01 uM incubated for 48 hrs by sulforhodamine B assay relative to control; conditions: read-out: Activity
U-251 [8] = experiment: Growth inhibition of human U-251 cells assessed as cell growth at 0.1 uM incubated for 48 hrs by sulforhodamine B assay relative to control; conditions: read-out: Activity
HCT-15 = experiment: Growth inhibition of human HCT-15 cells assessed as cell growth at 1 uM incubated for 48 hrs by sulforhodamine B assay relative to control; conditions: read-out: Activity
SF-268 = experiment: Growth inhibition of human SF-268 cells assessed as cell growth at 100 uM incubated for 48 hrs by sulforhodamine B assay relative to control; conditions: read-out: Activity
MCF7 = experiment: Growth inhibition of human MCF7 cells incubated for 48 hrs by sulforhodamine B assay; conditions: for CC50: read-out: LC50 (the source's name); how it was run: as §2
ACHN = experiment: Growth inhibition of human ACHN cells assessed as cell growth at 1 uM incubated for 48 hrs by sulforhodamine B assay relative to control; conditions: read-out: Activity
HT-29 [9] = experiment: Growth inhibition of human HT-29 cells assessed as cell growth at 0.1 uM incubated for 48 hrs by sulforhodamine B assay relative to control; conditions: read-out: Activity
CCRF-CEM = experiment: Growth inhibition of human CCRF-CEM cells assessed as cell growth at 1 uM incubated for 48 hrs by sulforhodamine B assay relative to control; conditions: read-out: Activity; how it was run: as §3
DU-145 [10] = experiment: Growth inhibition of human DU-145 cells assessed as cell growth at 1 uM incubated for 48 hrs by sulforhodamine B assay relative to control; conditions: read-out: Activity; how it was run: as §3
RPMI-8226 = experiment: Growth inhibition of human RPMI-8226 cells assessed as cell growth at 0.1 uM incubated for 48 hrs by sulforhodamine B assay relative to control; conditions: read-out: Activity

SMILES: Nc1c(C(=O)Nc2ccccc2)sc2nc3c(cc12)CN(Cc1ccccc1)CC3
- growth at 1 µM (HCT-116): 86%
- growth at 100 µM (SK-OV-3): 5%
- GI50 (SK-MEL-28 [1]): 23.2 µM
- LC50 (SK-MEL-28 [1]): > 100 µM
- TGI (SK-MEL-28 [1]): > 100 µM
- growth at 0.01 µM (SF-295): 96%
- growth at 0.01 µM (HOP-62): 89%
- growth at 0.1 µM (PC-3): 91%
- GI50 (Hs-578T): 2.07 µM
- TGI (Hs-578T): 7.55 µM
- CC50 (Hs-578T): > 100 µM
- GI50 (SN12C): 65.7 µM
- TGI (SN12C): > 100 µM
- CC50 (SN12C): > 100 µM
- growth at 1 µM (OVCAR-3): 100%
- growth at 0.01 µM (UO-31): 80%
- growth at 0.01 µM (OVCAR-4 [2]): 101%
- growth at 1 µM (CAKI-1): 87%
- growth at 0.1 µM (DU-145 [3]): 107%
- growth at 0.1 µM (SK-MEL-28 [4]): 93%
- GI50 (SNB-19): 18.3 µM
- LC50 (SNB-19): > 100 µM
- TGI (SNB-19): > 100 µM
- growth at 0.1 µM (KM12): 95%
- growth at 1 µM (NCI-H23): 101%
- growth at 0.01 µM (TK-10): 93%
- growth at 1 µM (UACC-62): 89%
- growth at 0.01 µM (NCI/ADR-RES): 103%
- GI50 (OVCAR-8): 16.8 µM
- TGI (OVCAR-8): > 100 µM
- CC50 (OVCAR-8): > 100 µM
- GI50 (OVCAR-4 [5]): 1.97 µM
- TGI (OVCAR-4 [5]): 23.1 µM
- CC50 (OVCAR-4 [5]): > 100 µM
- growth at 0.01 µM (U-251 [6]): 98%
- growth at 100 µM (HT-29 [7]): 8%
- growth at 0.1 µM (NCI-H322M): 93%
- growth at 0.01 µM (LOX IMVI): 94%
- growth at 0.1 µM (U-251 [8]): 98%
- growth at 1 µM (HCT-15): 94%
- growth at 100 µM (SF-268): 9%
- GI50 (MCF7): 12.1 µM
- TGI (MCF7): > 100 µM
- CC50 (MCF7): > 100 µM
- growth at 1 µM (ACHN): 87%
- growth at 0.1 µM (HT-29 [9]): 101%
- growth at 1 µM (CCRF-CEM): 92%
- growth at 1 µM (DU-145 [10]): 74%
- growth at 0.1 µM (RPMI-8226): 99%

SMILES: COc1cccc(NC(=O)c2sc3nc4c(cc3c2N)CN(Cc2ccccc2)CC4)c1
- growth at 1 µM (HCT-116): 59%
- growth at 100 µM (SK-OV-3): -66%
- GI50 (SK-MEL-28 [1]): 2.8 µM
- LC50 (SK-MEL-28 [1]): > 100 µM
- TGI (SK-MEL-28 [1]): 29.7 µM
- growth at 0.01 µM (SF-295): 87%
- growth at 0.01 µM (HOP-62): 80%
- growth at 0.1 µM (PC-3): 88%
- GI50 (Hs-578T): 2.14 µM
- TGI (Hs-578T): 23 µM
- CC50 (Hs-578T): > 100 µM
- GI50 (SN12C): 11.2 µM
- TGI (SN12C): > 100 µM
- CC50 (SN12C): > 100 µM
- growth at 1 µM (OVCAR-3): 82%
- growth at 0.01 µM (UO-31): 92%
- growth at 0.01 µM (OVCAR-4 [2]): 86%
- growth at 1 µM (CAKI-1): 78%
- growth at 0.1 µM (DU-145 [3]): 104%
- growth at 0.1 µM (SK-MEL-28 [4]): 99%
- GI50 (SNB-19): 4.75 µM
- LC50 (SNB-19): > 100 µM
- TGI (SNB-19): > 100 µM
- growth at 0.1 µM (KM12): 98%
- growth at 1 µM (NCI-H23): 89%
- growth at 0.01 µM (TK-10): 104%
- growth at 1 µM (UACC-62): 58%
- growth at 0.01 µM (NCI/ADR-RES): 102%
- GI50 (OVCAR-8): 4.45 µM
- TGI (OVCAR-8): 85.2 µM
- CC50 (OVCAR-8): > 100 µM
- GI50 (OVCAR-4 [5]): 2.68 µM
- TGI (OVCAR-4 [5]): 19.7 µM
- CC50 (OVCAR-4 [5]): > 100 µM
- growth at 0.01 µM (U-251 [6]): 99%
- growth at 100 µM (HT-29 [7]): -72%
- growth at 0.1 µM (NCI-H322M): 96%
- growth at 0.01 µM (LOX IMVI): 97%
- growth at 0.1 µM (U-251 [8]): 98%
- growth at 1 µM (HCT-15): 49%
- growth at 100 µM (SF-268): -40%
- GI50 (MCF7): 0.62 µM
- TGI (MCF7): > 100 µM
- CC50 (MCF7): > 100 µM
- growth at 1 µM (ACHN): 92%
- growth at 0.1 µM (HT-29 [9]): 103%
- growth at 1 µM (CCRF-CEM): 82%
- growth at 1 µM (DU-145 [10]): 95%
- growth at 0.1 µM (RPMI-8226): 101%
